In brackets after ≈: the same amount, converted by molar mass.
Legend:
Format in all cases: functional
Helicoverpa armigera [1] = assay: Stomach toxicity in Helicoverpa armigera in compound treated corn leaves assessed as mortality at 1000 mg/L measured after 4 days by leaf-dip method
How it was run: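 Corn leaves dipped in acetone solution at 1000 mg L⁻¹ and air-dried. Each treated disk placed singly in a 24-hole box and given 10 third-instar larvae. Percentage mortality scored after 4 days.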

Culicidae [2] = assay: Toxicity against fourth-instar larvae of Culex pipiens pallens assessed as mortality at 0.5 mg/kg measured after 7 to 10 days
How it was run: (§1)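 For each concentration, 1 mL of dilution was added to 99 mL water and 20 fourth-instar larvae introduced. Percentage mortality assessed 7–10 days after treatment.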

Mythimna separata [3] = assay: Stomach toxicity in fourth-instar Mythimna separata(Oriental armyworm) larvae in compound treated corn leaves assessed as mortality at 200 mg/kg measured after 4 days; settings: 96 h
Spodoptera exigua [4] = assay: Stomach toxicity in Spodoptera exigua in compound treated cabbage leaves assessed as mortality measured after 3 days by leaf-dip method; settings: 72 h
How it was run: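 Cabbage leaf disks (5 cm × 3 cm) dipped 3 s in test solution, air-dried, and placed singly in 80 cm³ boxes. Each disk given five third-instar larvae. Water- and acetone-treated leaves as controls, each treatment three times. Percentage mortality read at 3 days.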

Mythimna separata [5] = assay: Stomach toxicity in fourth-instar Mythimna separata (Oriental armyworm) larvae in compound treated corn leaves assessed as mortality at 100 mg/kg measured after 4 days; settings: 96 h
Helicoverpa armigera [6] = assay: Contact toxicity in Helicoverpa armigera assessed as mortality at 1000 mg/L by topical application measured after 4 days […]
How it was run: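 Third-instar larvae; compounds in acetone at 1000 mg L⁻¹, 0.5 μL applied to the thoracic tergite by microapplicator. Larvae then returned to standard rearing conditions. Percentage mortality scored 4 days after treatment.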

Mythimna separata [7] = assay: Stomach toxicity in fourth-instar Mythimna separata (Oriental armyworm) larvae in compound treated corn leaves assessed as mortality at 5 mg/kg measured after 4 days; settings: 96 h
Mythimna separata [8] = assay: Stomach toxicity in fourth-instar Mythimna separata (Oriental armyworm) larvae in compound treated corn leaves assessed as mortality at 10 mg/kg measured after 4 days; settings: 96 h
Culicidae [9] = assay: Toxicity against fourth-instar larvae of Culex pipiens pallens assessed as mortality at 1 mg/kg measured after 7 to 10 days; how it was run: as §1
Mythimna separata [10] = assay: Stomach toxicity in fourth-instar Mythimna separata (Oriental armyworm) larvae in compound treated corn leaves assessed as mortality at 50 mg/kg measured after 4 days; settings: 96 h
Ostrinia nubilalis = assay: Stomach toxicity in Ostrinia nubilalis (European corn borer) in compound treated corn leaves assessed as mortality measured after 4 days by leaf-dip method; settings: for LC50: Ostrinia nubilalis, 96 h
How it was run: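 Corn leaf disks (about 5 cm) dipped 3–5 s in test solution, air-dried, and placed singly in 7 cm glass vessels. Each disk given 10 third-instar larvae. Acetone-treated leaves as control, four replicates. Percentage mortality at 4 days; LC50 and LC95 derived.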

Plutella xylostella [11] = assay: Contact toxicity in fourth-instar Plutella xylostella (diamondback moth) larva assessed as mortality measured after 72 hr by insect-dip method
How it was run: (§2)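 Fourth-instar larvae immersed for 5 min in acetone solutions diluted with water, five concentrations. Larvae then held at 25 ± 1 °C under standard rearing. Usually 30 insects per dose, each treatment in triplicate, water-only control. Mortality read at 48 and 72 h and LC50 derived.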

Spodoptera exigua [12] = assay: Contact toxicity in fourth-instar Spodoptera exigua assessed as mortality by topical application measured after 72 hr; settings: read-out: LD50 (the source's name)
How it was run: (§3)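 Topical application to fourth-instar larvae: 1.0 μL of acetone dilution at various concentrations placed on the thoracic tergite by automatic microapplicator. Larvae then returned to standard rearing. Acetone-only control, each treatment three times. Mortality calculated at 48 and 72 h and LC50 derived.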

Mythimna separata [13] = assay: Stomach toxicity in fourth-instar Mythimna separata (Oriental armyworm) larvae in compound treated corn leaves assessed as mortality at 2.5 mg/kg measured after 4 days; settings: 96 h
Mythimna separata [14] = assay: Stomach toxicity in fourth-instar Mythimna separata (Oriental armyworm) larvae in compound treated corn leaves assessed as mortality at 25 mg/kg measured after 4 days; settings: 96 h
Plutella xylostella [15] = assay: Contact toxicity in fourth-instar Plutella xylostella (diamondback moth) larva assessed as mortality measured after 48 hr by insect-dip method; how it was run: as §2
Spodoptera exigua [16] = assay: Contact toxicity in fourth-instar Spodoptera exigua assessed as mortality by topical application measured after 48 hr; settings: read-out: LD50 (the source's name); how it was run: as §3
Culicidae [17] = assay: Toxicity against fourth-instar larvae of Culex pipiens pallens assessed as mortality at 2 mg/kg measured after 7 to 10 days; how it was run: as §1

| Compound | Activity (Helicoverpa armigera [1]) [%] | mortality at 0.5 mg/kg (Culicidae [2]) [%] | mortality at 200 mg/kg (Mythimna separata [3]) [%] | LC50 (Spodoptera exigua [4]) [mg/L] | mortality at 100 mg/kg (Mythimna separata [5]) [%] | Activity (Helicoverpa armigera [6]) [%] | mortality at 5 mg/kg (Mythimna separata [7]) [%] | mortality at 10 mg/kg (Mythimna separata [8]) [%] | mortality at 1 mg/kg (Culicidae [9]) [%] | mortality at 50 mg/kg (Mythimna separata [10]) [%] | LC95 (Ostrinia nubilalis) [mg/L] | LC50 (Ostrinia nubilalis) [mg/L] | LC50 (Plutella xylostella [11]) [mg/L] | LC50 (Spodoptera exigua [12]) [mg/L] | mortality at 2.5 mg/kg (Mythimna separata [13]) [%] | mortality at 25 mg/kg (Mythimna separata [14]) [%] | LC50 (Plutella xylostella [15]) [mg/L] | LC50 (Spodoptera exigua [16]) [mg/L] | mortality at 2 mg/kg (Culicidae [17]) [%] |
| --- | --- | --- | --- | --- | --- | --- | --- | --- | --- | --- | --- | --- | --- | --- | --- | --- | --- | --- | --- |
| Cc1cc(C)cc(C(=O)N(NC(=O)c2ccc3c(c2C)CC(C)O3)C(C)(C)C)c1 (stereo unspecified) | 70 | 10 | 100 | 12.7 (≈ 32.2 µM) | 100 | 50 | 80 | 95 | 10 | 100 | 271.89 (≈ 689 µM) | 40.5 (≈ 103 µM) | 81.4 (≈ 206 µM) | 52.8 (≈ 134 µM) | 20 | 100 | 124 (≈ 314 µM) | 190 (≈ 482 µM) | 80 |
| Cc1cc(C)cc(C(=O)N(NC(=O)c2ccc3c(c2C)CCCO3)C(C)(C)C)c1 [CHROMAFENOZIDE] | 65 | 10 | 100 | 6.3 (≈ 16 µM) | 100 | 60 | 100 | 100 | 80 | 100 | 139.25 (≈ 353 µM) | 18.6 (≈ 47.2 µM) | 123 (≈ 312 µM) | 14.9 (≈ 37.8 µM) | 80 | 100 | 236 (≈ 598 µM) | 29.8 (≈ 75.5 µM) | 100 |
| Cc1cc(C)cc(C(=O)N(NC(=O)c2ccc3c(c2C)OC(C)C3)C(C)(C)C)c1 (stereo unspecified) [FUXIAN] | 60 | 50 | 100 | 5 (≈ 12.7 µM) | 100 | 60 | 100 | 100 | 100 | 100 | 147.78 (≈ 375 µM) | 25.6 (≈ 64.8 µM) | 304 (≈ 772 µM) | 12.6 (≈ 31.9 µM) | 95 | 100 | 372 (≈ 943 µM) | 59.6 (≈ 151 µM) | 100 |
| Cc1cc(C)cc(C(=O)N(NC(=O)c2ccc3c(c2Cl)CCCO3)C(C)(C)C)c1 [N'-TERT-BUTYL-N'-(3,5-DIMETHYLBENZOYL)-N-5-CHLORO-6-CHROMANECARBOHYDRAZIDE] | 80 | – | – | 5.5 (≈ 13.3 µM) | – | 40 | – | – | – | – | 405.65 (≈ 978 µM) | 55.6 (≈ 134 µM) | 70.8 (≈ 171 µM) | 11.7 (≈ 28.2 µM) | – | – | 113 (≈ 273 µM) | 17.3 (≈ 41.7 µM) | – |
